The subject of experiment [1] is Cavia porcellus. The experiment in a line: Bronchodilatory activity in iv dosed Hartley guinea pig assessed as inhibition of serotonin-induced constriction compound of total 3 to 4 doses at 15 mins interval starting first dose 2 mins post challenge. Type of experiment: functional. Summed up:
(§1)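 Ventilated, curarized guinea pigs received repeated 12-s IV spasmogen injections every 5 min, tuned to a 20-50 cm water rise in tracheal pressure. Three or four logarithmically spaced IV doses were given over 1 min, at 15-min intervals, with at least four animals per spasmogen. ED50 is the dose giving -50% spasm variation, taken from a semilog regression. When -50% was not reached, ED50 is reported as greater than the top dose.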

For experiment [2], the system named is Cavia porcellus. Nature of the experiment: Bronchodilatory activity in iv dosed Hartley guinea pig assessed as inhibition of histamine-induced constriction compound of total 3 to 4 doses at 15 mins interval starting first dose 2 mins post challenge. The class given is functional. Summed up:
as §1

Experiment [3] deals with Cavia porcellus. The experiment in a line: Bronchodilatory activity in iv dosed Hartley guinea pig assessed as inhibition of acetylcholine-induced constriction compound of total 3 to 4 doses at 15 mins interval starting first dose 2 mins post challenge. Type of experiment: functional. Summed up:
as §1

In experiment [4] the test system is Cavia porcellus. The experiment in a line: Bronchodilatory activity in iv dosed Hartley guinea pig assessed as inhibition of acetylcholine-induced constriction at 3.2 mg/kg, iv of total 3 to 4 doses at 15 mins interval starting 2 mins post challenge. Type of experiment: functional. The gist of the method: (§2)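 Artificially ventilated, curarized guinea pigs. Spasmogen was given IV in 12-s injections every 5 min, adjusted to raise tracheal pressure by 20-50 cm water. After three similar control spasms, drug was infused IV over 1 min. Sodium salts were given in water and esters in 10% aqueous ethanol. Read-out was % variation of spasm amplitude versus control, in at least four animals per spasmogen.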

Experiment [5] has as its system Cavia porcellus. Nature of the experiment: Bronchodilatory activity in iv dosed Hartley guinea pig assessed as inhibition of histamine-induced constriction at 3.2 mg/kg, iv of total 3 to 4 doses at 15 mins interval starting 2 mins post challenge. Type of experiment: functional. Summed up:
as §2

In experiment [6] the test system is Cavia porcellus. The experiment in a line: Bronchodilatory activity in iv dosed Hartley guinea pig assessed as inhibition of serotonin-induced constriction at 3.2 mg/kg, iv of total 3 to 4 doses at 15 mins interval starting 2 mins post challenge. Type of experiment: functional. The gist of the method: as §2
For a further experiment, the system named is Canis familiaris. Nature of the experiment: Bronchodilatory activity in anesthetized dog assessed as inhibition of pilocarpine-induced bronchospasms compound administered through aerosol 15 mins post challenge measured up to 1 hr. The class given is functional, organism-based. The following applies: Canis lupus familiaris.
The mark [7] stands for this setting: Cavia porcellus, Hartley, iv, read-out: ED50.

Each structure is given as a SMILES string. Active and inactive are the calls of the source. The rule behind the calls is not given here.

As a reminder, the ED50 is the dose that gives a 50% effect, or the effect in half of the subjects. As usually defined, the inhibition in vivo is the relative decrease from the control value, in per cent.

Take `CCCCC1([C@H](O)/C=C/C2CCC(=O)[C@@H]2CCCCCCC(=O)OCC)CCC1` (mixture of isomers): the ED50 in the experiment on Cavia porcellus [1] turned out to be 409 µg/kg; with Cavia porcellus [2] (setting [7]), 15.1 µg/kg.

Turning to `CCCCC1([C@@H](O)/C=C/C2CCC(=O)[C@@H]2CCCCCCC(=O)OCC)CCC1` (mixture of isomers), the ED50 was determined as 32 µg/kg with Cavia porcellus [2] (setting [7]) and 2.06 µg/kg in the experiment on Cavia porcellus [3] (setting [7]).

Turning to `CCCCC1([C@H](O)/C=C/C2CCC(=O)[C@@H]2CCCCCCC(=O)O)CCC1` (mixture of isomers), the ED50 with Cavia porcellus [2] (setting [7]) was 2.4 µg/kg; in the experiment on Cavia porcellus [3] (Cavia porcellus, Hartley, iv) it was 47.8 µg/kg.

Turning to `CCCCC1([C@@H](O)/C=C/C2CCC(=O)[C@@H]2CCCCCCC(=O)O)CCC1` (mixture of isomers), the ED50 in the experiment with Cavia porcellus [1] worked out at 20.3 µg/kg; in the experiment on Cavia porcellus [2] (setting [7]), 13.9 µg/kg. In addition, the inhibition in vivo at 3.2 mg/kg in the experiment on Cavia porcellus [4] is less than 50%.

For the compound `CCCCC1([C@H](O)/C=C/C2CCC(=O)[C@@H]2C/C=C\CCCC(=O)O)CCC1` (mixture of isomers), the results for the ED50 with Cavia porcellus [1], with Cavia porcellus [2] (setting [7]) and in the experiment on Cavia porcellus [3] (setting [7]) were 7.67 µg/kg, 2.2 µg/kg and 24.2 µg/kg, respectively.

On to `CCCCC1([C@@H](O)/C=C/C2CCC(=O)[C@@H]2C/C=C\CCCC(=O)O)CCC1` (mixture of isomers), for which the inhibition in vivo at 3.2 mg/kg in the experiment on Cavia porcellus [5] and in the experiment on Cavia porcellus [4] was less than 50% throughout.

`CCCCC1([C@H](O)/C=C/C2CCC(=O)[C@@H]2CCCCCC(=O)OCC)CCC1` (mixture of isomers): the inhibition in vivo at 3.2 mg/kg with Cavia porcellus [6], in the experiment with Cavia porcellus [5] and with Cavia porcellus [4] was less than 50% in each case.

As for `CCCCC1([C@H](O)/C=C/C2CCC(=O)[C@@H]2C/C=C\CCCC(=O)OCC)CCC1` (mixture of isomers), the results for the ED50 with Cavia porcellus [1] and in the experiment with Cavia porcellus [2] (setting [7]) were 135 µg/kg and 221 µg/kg, respectively.

Take `CCCCC1([C@@H](O)/C=C/C2CCC(=O)[C@@H]2C/C=C\CCCC(=O)OCC)CCC1` (mixture of isomers): the inhibition in vivo at 3.2 mg/kg in the experiment on Cavia porcellus [6], in the experiment on Cavia porcellus [5] and with Cavia porcellus [4] was less than 50% throughout.

Regarding `CCCCC1([C@H](O)/C=C/C2CCC(=O)[C@@H]2CCCCCC(=O)O)CCC1` (mixture of isomers), the ED50 was 32 µg/kg in the experiment with Cavia porcellus [1], 32 µg/kg in the experiment with Cavia porcellus [2] (setting [7]) and 320 µg/kg with Cavia porcellus [3] (setting [7]).

As for `CCCCC1([C@H](O)/C=C/C2CCC(=O)[C@@H]2CCCCCCCC(=O)OCC)CCC1` (mixture of isomers), the inhibition in vivo at 3.2 mg/kg in the experiment on Cavia porcellus [6], in the experiment with Cavia porcellus [5] and in the experiment on Cavia porcellus [4] was less than 50% throughout.

In the case of `CCCCC1([C@@H](O)/C=C/C2CCC(=O)[C@@H]2CCCCCCCC(=O)OCC)CCC1` (mixture of isomers), the inhibition in vivo at 3.2 mg/kg in the experiment on Cavia porcellus [6], in the experiment with Cavia porcellus [5] and with Cavia porcellus [4] was less than 50% throughout.

As for `CCCCC1([C@H](O)/C=C/C2CCC(=O)[C@@H]2CCCCCCCC(=O)O)CCC1` (mixture of isomers), the inhibition in vivo at 3.2 mg/kg in the experiment on Cavia porcellus [6], in the experiment on Cavia porcellus [5] and in the experiment on Cavia porcellus [4] was less than 50% in each case.

Turning to `CCCCC1([C@@H](O)/C=C/C2CCC(=O)[C@@H]2CCCCCCCC(=O)O)CCC1` (mixture of isomers), the inhibition in vivo at 3.2 mg/kg in the experiment on Cavia porcellus [6], in the experiment with Cavia porcellus [5] and in the experiment with Cavia porcellus [4] was less than 50% each time.

Regarding `CCCCC1([C@H](O)/C=C/C2CCC(=O)[C@@H]2CCCCCCCCC(=O)OCC)CCC1` (mixture of isomers), the figures for the ED50 in the experiment with Cavia porcellus [1] and in the experiment with Cavia porcellus [2] (setting [7]) were 4380 µg/kg and 6210 µg/kg, respectively. In the experiment on Cavia porcellus [4], the inhibition in vivo at 3.2 mg/kg is less than 50%.

`CCCCC1([C@@H](O)/C=C/C2CCC(=O)[C@@H]2CCCCCCCCC(=O)OCC)CCC1` (mixture of isomers): the inhibition in vivo at 3.2 mg/kg in the experiment with Cavia porcellus [6], in the experiment on Cavia porcellus [5] and with Cavia porcellus [4] was less than 50% each time.

As for `CCCCC1([C@H](O)/C=C/C2CCC(=O)[C@@H]2CCCCCCCCC(=O)O)CCC1` (mixture of isomers), the inhibition in vivo at 3.2 mg/kg in the experiment on Cavia porcellus [6], in the experiment with Cavia porcellus [5] and in the experiment with Cavia porcellus [4] was less than 50% throughout.

In the case of `CCCCC1([C@@H](O)/C=C/C2CCC(=O)[C@@H]2CCCCCCCCC(=O)O)CCC1` (mixture of isomers), the inhibition in vivo at 3.2 mg/kg in the experiment on Cavia porcellus [6], in the experiment on Cavia porcellus [5] and in the experiment with Cavia porcellus [4] was less than 50% each time.

For the compound `CCCCC1([C@H](O)/C=C/C2CCC(=O)[C@@H]2CCCCC(C)(C)CC(=O)OCC)CCC1` (mixture of isomers), the inhibition in vivo at 3.2 mg/kg in the experiment with Cavia porcellus [6], in the experiment with Cavia porcellus [5] and in the experiment on Cavia porcellus [4] was less than 50% each time.

In the case of `CCCCC1([C@@H](O)/C=C/C2CCC(=O)[C@@H]2CCCCC(C)(C)CC(=O)OCC)CCC1` (mixture of isomers), the inhibition in vivo at 3.2 mg/kg with Cavia porcellus [6], with Cavia porcellus [5] and in the experiment with Cavia porcellus [4] was less than 50% each time.

With `CCCCC1([C@H](O)/C=C/C2CCC(=O)[C@@H]2CCCCC(C)(C)CC(=O)O)CCC1` (mixture of isomers), the inhibition in vivo at 3.2 mg/kg with Cavia porcellus [6], in the experiment on Cavia porcellus [5] and in the experiment with Cavia porcellus [4] was less than 50% throughout.

`CCCCC1([C@@H](O)/C=C/C2CCC(=O)[C@@H]2CCCCC(C)(C)CC(=O)O)CCC1` (mixture of isomers): the inhibition in vivo at 3.2 mg/kg in the experiment with Cavia porcellus [6], with Cavia porcellus [5] and with Cavia porcellus [4] was less than 50% each time.

On to `CCCCC1([C@H](O)/C=C/C2CCC(=O)[C@@H]2CCCCSCC(=O)OCC)CCC1` (mixture of isomers), for which the ED50 came to 300 µg/kg in the experiment with Cavia porcellus [1], 30 µg/kg with Cavia porcellus [2] (setting [7]) and 909 µg/kg in the experiment with Cavia porcellus [3] (setting [7]).

Take `CCCCC1([C@@H](O)/C=C/C2CCC(=O)[C@@H]2CCCCSCC(=O)OCC)CCC1` (mixture of isomers): the 50% effective dose (ED50) with Cavia porcellus [2] (setting [7]) is greater than 672 µg/kg. Also, the inhibition in vivo at 3.2 mg/kg with Cavia porcellus [6] and in the experiment with Cavia porcellus [4] was less than 50% in each case.

For the compound `CCCCC1([C@H](O)/C=C/C2CCC(=O)[C@@H]2CCCCSCC(=O)O)CCC1` (mixture of isomers), the ED50 worked out at 171 µg/kg in the experiment with Cavia porcellus [1] and 91.2 µg/kg with Cavia porcellus [2] (setting [7]). Further, in the experiment on Cavia porcellus [4], the inhibition in vivo at 3.2 mg/kg was less than 50%.

Regarding `CCCCC1([C@@H](O)/C=C/C2CCC(=O)[C@@H]2CCCCSCC(=O)O)CCC1` (mixture of isomers), the ED50 in the experiment with Cavia porcellus [2] (setting [7]) was found to be 606 µg/kg. In addition, the inhibition in vivo at 3.2 mg/kg with Cavia porcellus [6] and in the experiment on Cavia porcellus [4] was less than 50% each time.

On to `CCCCC1([C@H](O)/C=C/C2[C@H](O)CC(=O)[C@@H]2CCCCCCC(=O)O)CCC1` (mixture of isomers), for which the figures for the ED50 in the experiment on Cavia porcellus [1], with Cavia porcellus [2] and with Cavia porcellus [3] (setting [7]) were 1.26 µg/kg, 0.555 µg/kg and 1.45 µg/kg, respectively. The inhibition entry with Canis familiaris is “Active”.

For the compound `CCCCC1([C@@H](O)/C=C/C2[C@H](O)CC(=O)[C@@H]2CCCCCCC(=O)O)CCC1` (mixture of isomers), the ED50 with Cavia porcellus [1] was 43.9 µg/kg; in the experiment with Cavia porcellus [2] (setting [7]), 17 µg/kg; with Cavia porcellus [3] (setting [7]), 30 µg/kg. The inhibition entry in the experiment with Canis familiaris was “Active”.

For the compound `CCCCC1([C@H](O)/C=C/C2[C@H](O)CC(=O)[C@@H]2C/C=C\CCCC(=O)O)CCC1` (mixture of isomers), the figures for the ED50 with Cavia porcellus [1], in the experiment on Cavia porcellus [2] (setting [7]) and in the experiment with Cavia porcellus [3] (setting [7]) were 2.51 µg/kg, 1.54 µg/kg and 1.06 µg/kg, respectively.

As to `CCCCC1([C@@H](O)/C=C/C2[C@H](O)CC(=O)[C@@H]2C/C=C\CCCC(=O)O)CCC1` (mixture of isomers), the ED50 with Cavia porcellus [1] was 305 µg/kg; in the experiment with Cavia porcellus [2] (setting [7]), 48.4 µg/kg; in the experiment on Cavia porcellus [3] (setting [7]) it was 32 µg/kg.

As for `CCCC1([C@H](O)/C=C/C2[C@H](O)CC(=O)[C@@H]2C/C=C\CCCC(=O)O)CCC1` (mixture of isomers), the ED50 in the experiment on Cavia porcellus [1] stood at 3 µg/kg; in the experiment with Cavia porcellus [2] it was 0.0979 µg/kg; in the experiment on Cavia porcellus [3] (setting [7]), 3 µg/kg.

On to `CCCC1([C@@H](O)/C=C/C2[C@H](O)CC(=O)[C@@H]2C/C=C\CCCC(=O)O)CCC1` (mixture of isomers), for which the ED50 in the experiment on Cavia porcellus [1] came to 265 µg/kg; in the experiment on Cavia porcellus [2] (setting [7]) it was 46.7 µg/kg. In addition, in the experiment with Cavia porcellus [4], the inhibition in vivo at 3.2 mg/kg was less than 50%.

In the case of `CCCCC[C@H](O)/C=C/[C@H]1[C@H](O)CC(=O)[C@@H]1CCCCCCC(=O)O` [ALPROSTADIL], the values for the ED50 in the experiment with Cavia porcellus [1], in the experiment with Cavia porcellus [2] (setting [7]) and with Cavia porcellus [3] were 1.07 µg/kg, 0.7 µg/kg and 3.3 µg/kg, respectively. In the experiment with Canis familiaris, the inhibition result is “Active”.
